According to ChEMBL document CHEMBL3425455, “Short Hydrophobic Peptides with Cyclic Constraints Are Potent Glucagon-like Peptide-1 Receptor (GLP-1R) Agonists” (J Med Chem, 2015):
Positions of bridges follow the written chain, without caps; N, C: chain ends. Non-standard residues stand in square brackets, D forms with d. Residues, ends and D or L forms follow the SMILES beside them. Bip(2'-Et-4'-OMe) = CCc1cc(OC)ccc1-c1ccc(C[C@H](N)C(=O)O)cc1; Bip(2'-Me) = Cc1ccccc1-c1ccc(C[C@H](N)C(=O)O)cc1; αMePhe(2,6-F2) = C[C@](N)(Cc1c(F)cccc1F)C(=O)O; Tyr(3-I) = N[C@@H](Cc1ccc(O)c(I)c1)C(=O)O; αMePhe(2-F) = C[C@](N)(Cc1ccccc1F)C(=O)O; hhPhe = N[C@@H](CCCc1ccccc1)C(=O)O; Aad = N[C@@H](CCCC(=O)O)C(=O)O; Aib = CC(C)(N)C(=O)O

Key:
[1] = molecular target: T1, Glucagon-like peptide 1 receptor (Homo sapiens, UniProt P43220); experiment: Agonist activity at human GLP-1R expressed in CHO cells assessed as cAMP accumulation incubated for 30 mins; format: functional, cell-based
T1 sequence (P43220 whole entry): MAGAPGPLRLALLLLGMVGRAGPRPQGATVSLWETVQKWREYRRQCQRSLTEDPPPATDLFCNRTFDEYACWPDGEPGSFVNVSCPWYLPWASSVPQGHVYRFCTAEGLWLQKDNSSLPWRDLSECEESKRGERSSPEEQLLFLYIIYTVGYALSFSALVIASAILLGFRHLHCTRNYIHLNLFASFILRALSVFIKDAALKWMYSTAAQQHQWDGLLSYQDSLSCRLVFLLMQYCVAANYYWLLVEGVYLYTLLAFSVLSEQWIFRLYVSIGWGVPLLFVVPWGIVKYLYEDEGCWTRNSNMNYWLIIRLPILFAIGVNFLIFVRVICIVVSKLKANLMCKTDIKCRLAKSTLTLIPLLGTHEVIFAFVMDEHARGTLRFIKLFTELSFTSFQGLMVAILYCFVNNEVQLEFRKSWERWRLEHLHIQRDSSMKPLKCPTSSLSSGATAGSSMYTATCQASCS
How it was run: (§1)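 CHO cells stably expressing human GLP-1R, grown in DMEM/F12 with GlutaMAX, PenStrep and Geneticin, were lifted and resuspended in HBSS with 5.56 mM glucose, 0.1% BSA, 0.5 mM IBMX, 5 mM HEPES (final). 1000 cells/well were exposed to compound (10 μM to 100 fM) for 30 min at room temperature. After lysis with tracer/ULight reagents (2 h, room temperature), cAMP was read by LANCE Ultra TR-FRET. Values are geometric means with standard error.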

[2] = molecular target: T1, Glucagon-like peptide 1 receptor; experiment: Agonist activity at human GLP-1R expressed in CHO cells assessed as cAMP accumulation incubated for 30 mins relative to GLP1; format: functional, cell-based; how it was run: as §1
[3] = molecular target: T1, Glucagon-like peptide 1 receptor; experiment: Displacement of [125I]-18 from human GLP-1R expressed in CHO cell membranes incubated for 120 mins by scintillation counting based radioligand binding assay
[4] = molecular target: T1, Glucagon-like peptide 1 receptor; experiment: Ratio of Ki for displacement of [125I]-18 from human GLP-1R expressed in CHO cell membranes by scintillation counting based radioligand binding assay to EC50 for Agonist activity at human GLP-1R expressed in CHO cells assessed as cAMP accumulation

Compound | EC50 [1] [nM] | Activity [2] [%] | Ki [3] [nM] | Ratio [4]
CCc1cc(OC)ccc1-c1ccc(C[C@H](NC(=O)[C@H](CC(=O)O)NC(=O)[C@H](CO)NC(=O)[C@@H](NC(=O)[C@](C)(Cc2ccccc2F)NC(=O)[C@@H]2CCSSCC[C@@H](NC(=O)[C@@H](N)Cc3cnc[nH]3)C(=O)N[C@@H](CCC(=O)O)C(=O)NCC(=O)N2)[C@@H](C)O)C(=O)N[C@@H](CCCc2ccccc2)C(N)=O)cc1 | 200 | > 85 | 1700 | 
CCc1cc(OC)ccc1-c1ccc(C[C@H](NC(=O)[C@@H]2CCCCNC(=O)C[C@H](NC(=O)CNC(=O)[C@H](CCC(=O)O)NC(=O)C(C)(C)NC(=O)[C@@H](N)Cc3cnc[nH]3)C(=O)N[C@@](C)(Cc3ccccc3F)C(=O)N[C@@H]([C@@H](C)O)C(=O)N[C@@H](CO)C(=O)N2)C(=O)N[C@@H](CCCc2ccccc2)C(N)=O)cc1 (H-H[Aib]EGD[αMePhe(2-F)]TSK[Bip(2'-Et-4'-OMe)][hhPhe]-NH2; lactam 5-9) | 320 | > 85 | 1200 | 
CCc1cc(OC)ccc1-c1ccc(C[C@H](NC(=O)[C@H](CC(=O)O)NC(=O)[C@H](CO)NC(=O)[C@@H](NC(=O)[C@](C)(Cc2ccccc2F)NC(=O)[C@@H]2CSSC[C@@H](NC(=O)[C@@H](N)Cc3cnc[nH]3)C(=O)N[C@@H](CCC(=O)O)C(=O)NCC(=O)N2)[C@@H](C)O)C(=O)N[C@@H](CCCc2ccccc2)C(N)=O)cc1 | 600 | > 85 | 2400 | 
CCc1cc(OC)ccc1-c1ccc(C[C@H](NC(=O)[C@H](CC(=O)O)NC(=O)[C@H](CO)NC(=O)[C@@H](NC(=O)[C@](C)(Cc2ccccc2F)NC(=O)[C@@H](NC(=O)CNC(=O)[C@H](CCC(=O)O)NC(=O)C(C)(C)NC(=O)[C@@H](N)Cc2cnc[nH]2)[C@@H](C)O)[C@@H](C)O)C(=O)N[C@@H](CCCc2ccccc2)C(N)=O)cc1 (H-H[Aib]EGT[αMePhe(2-F)]TSD[Bip(2'-Et-4'-OMe)][hhPhe]-NH2) | 0.12 | > 85 | 0.57 | 3.5
CCc1cc(OC)ccc1-c1ccc(C[C@H](NC(=O)[C@H](CC(=O)O)NC(=O)[C@H](CO)NC(=O)[C@@H](NC(=O)[C@](C)(Cc2ccccc2F)NC(=O)[C@H]2CCSSC[C@H](NC(=O)[C@@H](N)Cc3cnc[nH]3)C(=O)N[C@@H](CCC(=O)O)C(=O)NCC(=O)N2)[C@@H](C)O)C(=O)N[C@@H](CCCc2ccccc2)C(N)=O)cc1 | 190 | > 85 | 980 | 
CCc1cc(OC)ccc1-c1ccc(C[C@H](NC(=O)[C@H](CC(=O)O)NC(=O)[C@H](CO)NC(=O)[C@@H](NC(=O)[C@](C)(Cc2ccccc2F)NC(=O)[C@@H]2CCSSCC[C@H](NC(=O)[C@@H](N)Cc3cnc[nH]3)C(=O)N[C@@H](CCC(=O)O)C(=O)NCC(=O)N2)[C@@H](C)O)C(=O)N[C@@H](CCCc2ccccc2)C(N)=O)cc1 | 390 | > 85 | 3000 | 
CCc1cc(OC)ccc1-c1ccc(C[C@H](NC(=O)[C@H](CC(=O)O)NC(=O)[C@H](CO)NC(=O)[C@@H](NC(=O)[C@](C)(Cc2ccccc2F)NC(=O)[C@H]2CSSCC[C@H](NC(=O)[C@@H](N)Cc3cnc[nH]3)C(=O)N[C@@H](CCC(=O)O)C(=O)NCC(=O)N2)[C@@H](C)O)C(=O)N[C@@H](CCCc2ccccc2)C(N)=O)cc1 | 730 | > 85 | > 8000 | 
CCc1cc(OC)ccc1-c1ccc(C[C@H](NC(=O)[C@H](CC(=O)O)NC(=O)[C@H](CO)NC(=O)[C@@H](NC(=O)[C@](C)(Cc2ccccc2F)NC(=O)[C@@H]2CSSC[C@H](NC(=O)[C@@H](N)Cc3cnc[nH]3)C(=O)N[C@@H](CCC(=O)O)C(=O)NCC(=O)N2)[C@@H](C)O)C(=O)N[C@@H](CCCc2ccccc2)C(N)=O)cc1 | 670 | > 85 | > 3100 | 
CCc1cc(OC)ccc1-c1ccc(C[C@H](NC(=O)[C@@H]2CCCCNC(=O)CC[C@H](NC(=O)CNC(=O)[C@H](CCC(=O)O)NC(=O)C(C)(C)NC(=O)[C@@H](N)Cc3cnc[nH]3)C(=O)N[C@@](C)(Cc3ccccc3F)C(=O)N[C@@H]([C@@H](C)O)C(=O)N[C@@H](CO)C(=O)N2)C(=O)N[C@@H](CCCc2ccccc2)C(N)=O)cc1 (H-H[Aib]EGE[αMePhe(2-F)]TSK[Bip(2'-Et-4'-OMe)][hhPhe]-NH2; lactam 5-9) | 430 | > 85 | 320 | 

The remaining lines, values ahead:

EC50 [1] [nM] | Activity [2] [%] | Ki [3] [nM] | Ratio [4] | Compound
1.8 | > 85 | 130 |  | CCc1cc(OC)ccc1-c1ccc(C[C@H](NC(=O)[C@H](CC(=O)O)NC(=O)[C@H](CO)NC(=O)[C@@H](NC(=O)[C@](C)(Cc2ccccc2F)NC(=O)[C@H]2CCSSCC[C@H](NC(=O)[C@@H](N)Cc3cnc[nH]3)C(=O)N[C@@H](CCC(=O)O)C(=O)NCC(=O)N2)[C@@H](C)O)C(=O)N[C@@H](CCCc2ccccc2)C(N)=O)cc1
81 | > 85 | 550 |  | CCc1cc(OC)ccc1-c1ccc(C[C@H](NC(=O)[C@H](CC(=O)O)NC(=O)[C@H](CO)NC(=O)[C@@H](NC(=O)[C@](C)(Cc2ccccc2F)NC(=O)[C@H]2CCSSC[C@@H](NC(=O)[C@@H](N)Cc3cnc[nH]3)C(=O)N[C@@H](CCC(=O)O)C(=O)NCC(=O)N2)[C@@H](C)O)C(=O)N[C@@H](CCCc2ccccc2)C(N)=O)cc1
10 | > 85 | 17 |  | CCc1cc(OC)ccc1-c1ccc(C[C@H](NC(=O)[C@@H]2CCC(=O)NCCCC[C@H](NC(=O)CNC(=O)[C@H](CCC(=O)O)NC(=O)C(C)(C)NC(=O)[C@@H](N)Cc3cnc[nH]3)C(=O)N[C@@](C)(Cc3ccccc3F)C(=O)N[C@@H]([C@@H](C)O)C(=O)N[C@@H](CO)C(=O)N2)C(=O)N[C@@H](CCCc2ccccc2)C(N)=O)cc1 (H-H[Aib]EGK[αMePhe(2-F)]TSE[Bip(2'-Et-4'-OMe)][hhPhe]-NH2; lactam 5-9)
68 | > 85 | 59 |  | CCc1cc(OC)ccc1-c1ccc(C[C@H](NC(=O)[C@@H]2CC(=O)NCCCC[C@H](NC(=O)CNC(=O)[C@H](CCC(=O)O)NC(=O)C(C)(C)NC(=O)[C@@H](N)Cc3cnc[nH]3)C(=O)N[C@@](C)(Cc3ccccc3F)C(=O)N[C@@H]([C@@H](C)O)C(=O)N[C@@H](CO)C(=O)N2)C(=O)N[C@@H](CCCc2ccccc2)C(N)=O)cc1 (H-H[Aib]EGK[αMePhe(2-F)]TSD[Bip(2'-Et-4'-OMe)][hhPhe]-NH2; lactam 5-9)
0.045 | > 85 | 6 |  | CCc1cc(OC)ccc1-c1ccc(C[C@H](NC(=O)[C@H](CC(=O)O)NC(=O)[C@H](CO)NC(=O)[C@@H](NC(=O)[C@](C)(Cc2ccccc2F)NC(=O)[C@@H](NC(=O)CNC(=O)[C@H](CCC(=O)O)NC(=O)C(C)(C)NC(=O)[C@@H](N)Cc2cnc[nH]2)[C@@H](C)O)[C@@H](C)O)C(=O)N[C@@H](Cc2ccc(O)c(I)c2)C(N)=O)cc1 (H-H[Aib]EGT[αMePhe(2-F)]TSD[Bip(2'-Et-4'-OMe)][Tyr(3-I)]-NH2)
0.73 | > 85 | 41 |  | CCc1cc(OC)ccc1-c1ccc(C[C@H](NC(=O)[C@H](CC(=O)O)NC(=O)[C@H](CO)NC(=O)[C@@H](NC(=O)[C@](C)(Cc2ccccc2F)NC(=O)[C@H]2CCSSCC[C@@H](NC(=O)[C@@H](N)Cc3cnc[nH]3)C(=O)N[C@@H](CCC(=O)O)C(=O)NCC(=O)N2)[C@@H](C)O)C(=O)N[C@@H](CCCc2ccccc2)C(N)=O)cc1
0.19 | > 85 | 0.66 | 3.5 | CCc1cc(OC)ccc1-c1ccc(C[C@H](NC(=O)[C@H](CC(=O)O)NC(=O)[C@H](CO)NC(=O)[C@@H](NC(=O)[C@](C)(Cc2c(F)cccc2F)NC(=O)[C@@H](NC(=O)CNC(=O)[C@H](CCC(=O)O)NC(=O)C(C)(C)NC(=O)[C@@H](N)Cc2cnc[nH]2)[C@@H](C)O)[C@@H](C)O)C(=O)N[C@@H](Cc2ccc(-c3ccccc3C)cc2)C(N)=O)cc1 (H-H[Aib]EGT[αMePhe(2,6-F2)]TSD[Bip(2'-Et-4'-OMe)][Bip(2'-Me)]-NH2)
110 | > 85 | 4800 | 43 | CCc1cc(OC)ccc1-c1ccc(C[C@H](NC(=O)[C@H](CC(=O)O)NC(=O)[C@H](CO)NC(=O)[C@@H](NC(=O)[C@](C)(Cc2ccccc2F)NC(=O)[C@H]2CSSCC[C@@H](NC(=O)[C@@H](N)Cc3cnc[nH]3)C(=O)N[C@@H](CCC(=O)O)C(=O)NCC(=O)N2)[C@@H](C)O)C(=O)N[C@@H](CCCc2ccccc2)C(N)=O)cc1
95 | > 85 | 300 |  | CCc1cc(OC)ccc1-c1ccc(C[C@H](NC(=O)[C@@H]2CCCC(=O)NCCCC[C@H](NC(=O)CNC(=O)[C@H](CCC(=O)O)NC(=O)C(C)(C)NC(=O)[C@@H](N)Cc3cnc[nH]3)C(=O)N[C@@](C)(Cc3ccccc3F)C(=O)N[C@@H]([C@@H](C)O)C(=O)N[C@@H](CO)C(=O)N2)C(=O)N[C@@H](CCCc2ccccc2)C(N)=O)cc1 (H-H[Aib]EGK[αMePhe(2-F)]TS[Aad][Bip(2'-Et-4'-OMe)][hhPhe]-NH2; lactam 5-9)
